Assay results from ChEMBL document CHEMBL1152629, “Discovery and structure-activity relationship analysis of Staphylococcus aureus sortase A inhibitors” (Bioorg Med Chem, 2009).
Converted amounts (≈) assume the structure as drawn. The source made the active and inactive calls. The rule behind the calls is not given here.

Columns and labels:
[1] = Inhibition of Staphylococcus aureus sortase A deltaN59 mutant assessed as Dap(Dnp) hydrolysis by FRET assay
[2] = Inhibition of Bacillus anthracis sortase A by FRET assay
Outline: (§1)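 B. anthracis SrtA (1.5–15 µM final) preincubated 1 h at 25 °C with compound (0.08–400 µM final, Me2SO) in 20 mM HEPES, 5 mM CaCl2, pH 7.5. Reaction started with 100 µM Abz-LPETG-Dap(Dnp) substrate. Fluorescence read at ex 335/em 420 nm. IC50 from fit of initial velocities, three independent data sets, Hill equation.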

Staphylococcus aureus [3] = assay: Antimicrobial activity against Staphylococcus aureus Newman by microtiter broth dilution method; format: functional
Outline: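 S. aureus Newman overnight culture diluted to OD600 0.01, incubated at 37 °C, diluted to OD600 0.005; compound added at final 0.1–100 µM. OD600 followed during overnight growth at 37 °C in plate reader. Growth percentage relative to no-inhibitor cultures and to 10 µg/mL erythromycin. Triplicate.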

[4] = Inhibition of Bacillus anthracis sortase A by FRET-based enzyme kinetics assay; settings: read-out: Ki(app); outline: as §1
[5] = Inhibition of Staphylococcus aureus sortase A deltaN59 mutant assessed as Dap(Dnp) hydrolysis by FRET assay based enzyme kinetics assay; settings: read-out: Ki(app)
Staphylococcus aureus [6] = system: Staphylococcus aureus

Structure (SMILES)	IC50 [1] [µM]	other results
COc1cnn(-c2ccccc2)c(=O)c1S	9.3	–
Cc1ccc(N2C(=O)/C(=C/c3cc(Br)c(O)c([N+](=O)[O-])c3)SC2=S)c(C)c1	35	–
O=c1c(Cl)c(Cl)cnn1C1CCCCC1	> 50	IC50 [2]: 14 µM
CCOc1cnn(-c2cccc(F)c2)c(=O)c1S	5.7	IC50 [2]: 0.9 µM
CC1=NOC(=O)/C1=N\c1ccc([N+](=O)[O-])cc1	17	–
CC1=NN(c2ccccc2)C(=S)/C1=C/Nc1ccc(C)c(C)c1	52	–
CC1=NN(c2ccccc2)C(=S)/C1=C/Nc1ccccn1	0.76	IC50 [2]: 1.4 µM; Activity (Staphylococcus aureus [3]): inactive
O=C1/C(=C/c2ccc(-c3ccccc3)o2)SC(=S)N1Cc1ccccc1	492	–
CCOc1c(Cl)cnn(-c2cccc(F)c2)c1=O	> 50	–
CCOc1cnn(-c2cc(Cl)cc(Cl)c2)c(=O)c1S	166	IC50 [2]: 5.2 µM
CC1=NN(c2ccc(Cl)cc2)C(=O)/C1=C/Nc1ccc([N+](=O)[O-])cc1C	45	–
CC1=NN(c2ccccc2)C(=S)/C1=C/Nc1c(Br)cc(Br)cc1Br	–	Ki [4]: 1.7 µM; Activity (Staphylococcus aureus [3]): inactive
CC1=NN(c2ccccc2)C(=S)/C1=C/Nc1ccc(Br)cc1	39	Activity (Staphylococcus aureus [3]): inactive
CCCN1C(=O)/C(=C/c2ccc(-c3ccccc3)o2)SC1=S	186	–
CC1=NN(c2ccccc2)C(=S)/C1=C/Nc1ccccc1Cl	54	–
CSc1cnn(-c2ccccc2)c(=O)c1O	> 50	–
CC1=NN(c2ccccc2)C(=S)/C1=C/NC1CCCCC1	115	–
CC1=NN(c2ccc(Cl)cc2)C(=O)/C1=C/Nc1ccc([N+](=O)[O-])cc1	48	–
COc1c(Cl)cnn(C2CCCCC2)c1=O	> 50	–
CCOc1c(Cl)cnn(-c2ccc([N+](=O)[O-])cc2)c1=O	> 50	–
O=C(/C=C/c1ccc([N+](=O)[O-])cc1)c1ccccc1	51	–
Cc1ccc(N2C(=O)/C(=C/c3cccc([N+](=O)[O-])c3)SC2=S)c(C)c1	119	–

Structure (SMILES)	IC50 [1] [µM]	other results
CCOc1c(S)cnn(C2CCCCC2)c1=O	17.9	–
CCOc1c(Cl)cnn(-c2cccc(C)c2)c1=O	> 50	–
C=CCN1C(=O)/C(=C/c2ccc(-c3ccccc3)o2)SC1=S	199	IC50 [2]: 27 µM
CCSc1c(S)cnn(-c2ccccc2)c1=O	–	Ki [4]: 0.3 µM; Ki [5]: 1.4 µM; Activity (Staphylococcus aureus [3]): inactive
CCOc1c(Cl)cnn(-c2cc(Cl)cc(Cl)c2)c1=O	> 50	–
COc1c(Cl)cnn(-c2cccc(Br)c2)c1=O	> 50	–
CC1=NN(c2ccccc2)C(=S)/C1=C/Nc1ccc(I)cc1	42	–
CCOc1c(S)cnn(-c2cccc(C)c2)c1=O	3.3	–
CC1=NN(c2ccccc2)C(=S)/C1=C/Nc1ccc([N+](=O)[O-])cc1O	9.6	–
CC1=NN(c2ccccc2)C(=O)/C1=C/Nc1ccc([N+](=O)[O-])cc1	56	Ki [5]: 0.3 µM
COc1c(Cl)cnn(-c2cccc(C)c2)c1=O	> 50	–
COc1c(O)cnn(-c2ccccc2)c1=O	> 50	IC50 [2]: > 50 µM
CCOc1c(SS)cnn(-c2ccccc2)c1=O	1.5	IC50 [2]: 1.2 µM
CCOc1c(S)cnn(-c2ccccc2)c1=O	–	Ki [5]: 0.2 µM
CCOc1cnn(-c2cccc(C)c2)c(=O)c1Cl	> 50	–
CC1=NN(c2ccccc2)C(=S)/C1=C/Nc1ccc(/N=N/c2ccccc2)cc1	9	Activity (Staphylococcus aureus [3]): inactive
COc1c(S)cnn(-c2cccc(Cl)c2)c1=O	4.5	Activity (Staphylococcus aureus [6]): 50%; MIC (Staphylococcus aureus [3]): > 1000 µM
CCOc1cnn(-c2ccc([N+](=O)[O-])cc2)c(=O)c1Cl	219	–
CC1=NN(c2ccccc2)C(=S)/C1=C/Nc1ccc([N+](=O)[O-])cc1	–	Activity (Staphylococcus aureus [6]): 58%; MIC (Staphylococcus aureus [3]): > 1000 µM
CC1=NN(c2ccccc2)C(=S)/C1=C/Nc1ccc(C)cc1C	68	–
CC1=NN(c2ccccc2)C(=S)/C1=C/Nc1ccccc1O	22	–
CCOc1c(SSC)cnn(-c2ccccc2)c1=O	–	Ki [5]: 0.4 µM

Structure (SMILES)	IC50 [1] [µM]	other results
CCn1ncc(SC)c(O)c1=O	> 50	–
CSc1cnn(-c2ccccc2)c(=O)c1Cl	> 50	–
CCOc1cnn(C2CCCCC2)c(=O)c1Cl	> 50	–
CCOc1cnn(-c2cccc(Br)c2)c(=O)c1Cl	> 50	–
CCN1C(=O)/C(=C/c2ccc(-c3ccccc3[N+](=O)[O-])o2)SC1=S	104	–
CCOc1c(S)cnn(-c2cccc(F)c2)c1=O	5.5	–
COc1c(Cl)cnn(-c2ccccc2)c1=O	> 50	–
CCN1C(=O)/C(=C/c2ccc(-c3cccc(Cl)c3)o2)SC1=S	109	–
CCSc1c(O)cnn(-c2ccccc2)c1=O	> 50	IC50 [2]: > 50 µM
O=c1c(Cl)c(Cl)cnn1-c1ccc([N+](=O)[O-])cc1	> 50	–
CCOc1c(S)cnn(-c2cccc(Br)c2)c1=O	> 50	–
O=c1c(Cl)c(Cl)cnn1-c1cccc(Br)c1	> 50	–
CN1C(=O)/C(=C/c2cc([N+](=O)[O-])cc(Br)c2O)SC1=S	14	–
CC(=O)c1ccc(/N=C2\C(=O)NN=C2C)cc1	26	–
O=c1c(Cl)c(Cl)cnn1-c1ccccc1	> 50	–
CCOc1cnn(-c2cccc(F)c2)c(=O)c1Cl	> 50	–
CCOc1c(SSc2ccccn2)cnn(-c2ccccc2)c1=O	–	Ki [5]: 0.03 µM
CC1=NN(c2ccc(C)cc2)C(=O)/C1=C/Nc1ccc([N+](=O)[O-])cc1	62	–
CC1=NN(c2ccccc2)C(=S)/C1=C/Nc1ccc([N+](=O)[O-])cc1[N+](=O)[O-]	6.8	–
CCOc1c(Cl)cnn(C2CCCCC2)c1=O	> 50	–
CCOc1cnn(-c2cccc(C)c2)c(=O)c1S	3.1	Activity (Staphylococcus aureus [3]): inactive
O=C1/C(=C/c2cc([N+](=O)[O-])cc(Br)c2O)SC(=S)N1c1cccc(Cl)c1	17	–

Structure (SMILES)	IC50 [1] [µM]	other results
CCOc1c(Cl)cnn(-c2ccccc2)c1=O	> 50	–
CC1=NN(c2ccccc2)C(=S)/C1=C/Nc1ccc([N+](=O)[O-])cc1Br	8.9	–
O=c1c(Cl)c(Cl)cnn1-c1cc(Cl)cc(Cl)c1	61	–
Cc1cccc(-n2ncc(Cl)c(Cl)c2=O)c1	> 50	–
CCOc1cnn(-c2ccccc2)c(=O)c1Cl	1	–
COc1c(Cl)cnn(-c2cc(Cl)cc(Cl)c2)c1=O	> 50	–
O=c1c(OCc2ccccc2)c(O)cnn1-c1ccccc1	> 50	IC50 [2]: > 50 µM
COc1c(Cl)cnn(-c2cccc(F)c2)c1=O	> 50	–
CCOc1cnn(-c2ccccc2)c(=O)c1S	4.4	–
O=C1/C(=C/c2cc([N+](=O)[O-])cc(Br)c2O)SC(=S)N1c1ccc([N+](=O)[O-])cc1	12	–
CCOc1c(S)cnn(-c2ccc([N+](=O)[O-])cc2)c1=O	30	–
CCOc1c(S)cnn(-c2cc(Cl)cc(Cl)c2)c1=O	301	–
CC1=NN(c2ccccc2)C(=S)/C1=C/Nc1cc([N+](=O)[O-])ccc1O	14	–
Cc1cccc(N2C(=O)/C(=C/c3cc([N+](=O)[O-])cc(Br)c3O)SC2=S)c1	15	–
CCOc1c(Cl)cnn(-c2cccc(Br)c2)c1=O	> 50	–
CN1C(=O)/C(=C/c2ccc(-c3ccccc3)o2)SC1=S	405	–
O=c1c(Cl)c(Cl)cnn1-c1cccc(F)c1	> 50	–
Cc1ccc(N2C(=O)/C(=C/c3cc([N+](=O)[O-])cc(Br)c3O)SC2=S)c(C)c1	3.7	Activity (Staphylococcus aureus [6]): 84%; MIC (Staphylococcus aureus [3]): 10 µM (≈ 4.65 µg/mL)
Cc1ccc(/C=C2\SC(=S)N(c3cccc(Cl)c3)C2=O)cc1[N+](=O)[O-]	> 1000	–
